# Activity calls are given as the source filed them. No cut-off for these calls is given here.
# Experiments:
# MDA-MB-231 [1] = assay: Growth inhibition of human MDA-MB-231 cells at 5 nM after 96 hrs by sulforhodamine B assay relative to control; assay type: functional; details: MDA-MB-231, 96 h
# MDA-MB-231 [2] = assay: Growth inhibition of human MDA-MB-231 cells at 10 nM after 96 hrs by sulforhodamine B assay relative to control; assay type: functional; details: MDA-MB-231, 96 h
# MDA-MB-231 [3] = assay: Growth inhibition of human MDA-MB-231 cells at 3 uM after 96 hrs by sulforhodamine B assay relative to control; assay type: functional; details: MDA-MB-231, 96 h
# In short: (§1)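 MDA-MB-231 cells in DMEM with 10% FBS, 10 mM HEPES, P/S and 2 mM L-glutamine at 37 °C, 5% CO2, were treated in 96-well plates for 96 h, either alone or with a 20 nM co-treatment. They were then TCA-fixed, SRB-stained and read at 530 nm. Results are % growth inhibition versus untreated cells, with 0.5% DMSO as vehicle control, from triplicates in at least two experiments.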
# MDA-MB-231 [4] = assay: Growth inhibition of human MDA-MB-231 cells at 5 uM after 96 hrs by sulforhodamine B assay relative to control; assay type: functional; details: MDA-MB-231, 96 h; in short: as §1
# A549 = assay: Growth inhibition of human A549 cells after 96 hrs by sulforhodamine B assay; assay type: functional, cell-based; details: A549, 96 h
# In short: (§2)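 SRB assay with 96 h exposure to a range of concentrations and a DMSO control. Cells were TCA-fixed, SRB-stained and read at 530 nm to give IC50. Cells were kept at 37 °C, 5% CO₂. All other lines were grown in RPMI1640 with 10% FBS, pyruvate, HEPES and P/S.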
# CAKI-1 = assay: Growth inhibition of human Caki1 cells after 96 hrs by sulforhodamine B assay; assay type: functional, cell-based; details: CAKI-1, 96 h; in short: as §2
# MDA-MB-231 [5] = assay: Induction of apoptosis in human MDA-MB-231 cells assessed as increase of p21 WAF1 protein level at 70 nM after 24 to 72 hrs by Western blotting; assay type: functional, cell-based
# In short: (§3)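 MDA-MB-231 cells were exposed to 70 nM for 24, 48 or 72 h alongside untreated controls. After a PBS wash, cells were lysed in 25 mM Tris-HCl pH 7.5, 300 mM NaCl, 1% Triton X-100 with protease inhibitors. Protein was quantified by BCA, run on SDS-PAGE and transferred to nitrocellulose. Blots were probed for p21WAF1, Bcl-2 and Bad, with β-actin as the loading control.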
# MDA-MB-231 [6] = assay: Cell cycle arrest in human MDA-MB-231 cells assessed as accumulation at G2/M phase at 0.02 to 0.2 uM after 3 to 12 hrs using propidium iodide staining; assay type: functional, cell-based
# MDA-MB-231 [7] = assay: Induction of apoptosis in human MDA-MB-231 cells assessed as decrease of Bcl-2 protein level at 70 nM after 24 to 72 hrs by Western blotting; assay type: functional, cell-based; in short: as §3
# MDA-MB-231 [8] = assay: Growth inhibition of human MDA-MB-231 cells after 96 hrs by sulforhodamine B assay; assay type: functional, cell-based; details: MDA-MB-231, 96 h; in short: as §2
# MKN-45 = assay: Growth inhibition of human MKN45 cells after 96 hrs by sulforhodamine B assay; assay type: functional, cell-based; details: MKN-45, 96 h; in short: as §2
# HCT-116 [9] = assay: Resistant index, ratio of IC50 for human HCT15 cells to IC50 for human HCT116 cells; assay type: functional
# HCT-116 [10] = assay: Growth inhibition of human HCT116 cells after 96 hrs by sulforhodamine B assay; assay type: functional, cell-based; details: HCT-116, 96 h; in short: as §2
# MDA-MB-231 [11] = assay: Growth inhibition of human MDA-MB-231 cells at 20 nM after 96 hrs by sulforhodamine B assay relative to control; assay type: functional; details: MDA-MB-231, 96 h
# MDA-MB-231 [12] = assay: Induction of apoptosis in human MDA-MB-231 cells assessed as DNA fragmentation; assay type: functional, cell-based
# PC-3 = assay: Growth inhibition of human PC3 cells after 96 hrs by sulforhodamine B assay; assay type: functional, cell-based; details: PC-3, 96 h; in short: as §2
# OVCAR-3 = assay: Growth inhibition of human OVCAR-3 cells after 96 hrs by sulforhodamine B assay; assay type: functional, cell-based; details: OVCAR-3, 96 h; in short: as §2
# PANC-1 = assay: Growth inhibition of human PANC1 cells after 96 hrs by sulforhodamine B assay; assay type: functional, cell-based; details: PANC-1, 96 h; in short: as §2
# HCT-15 = assay: Growth inhibition of human HCT15 cells after 96 hrs by sulforhodamine B assay; assay type: functional, cell-based; details: HCT-15, 96 h
# In short: as §2, with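 “CO₂. MDA-MB-231, HCT116, Caki-1, UMRC2 and PANC-1 were grown in DMEM with 10% FBS, HEPES, P/S and glutamine.” for “CO₂.”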
# MDA-MB-231 [13] = assay: Induction of apoptosis in human MDA-MB-231 cells assessed as PARP fragmentation; assay type: functional, cell-based
# HepG2 = assay: Growth inhibition of human HepG2 cells after 96 hrs by sulforhodamine B assay; assay type: functional, cell-based; details: HepG2, 96 h; in short: as §2
# HT-29 = assay: Growth inhibition of human HT-29 cells after 96 hrs by sulforhodamine B assay; assay type: functional, cell-based; details: HT-29, 96 h; in short: as §2
# [14] = Growth inhibition of human UMRC2 cells after 96 hrs by sulforhodamine B assay; assay type: functional, cell-based; details: UMRC2, 96 h; in short: as §2
# U-251 = assay: Growth inhibition of human U251 cells after 96 hrs by sulforhodamine B assay; assay type: functional, cell-based; details: U-251, 96 h; in short: as §2
# HeLa = assay: Growth inhibition of human HeLa cells after 96 hrs by sulforhodamine B assay; assay type: functional, cell-based; in short: as §2
# SK-MEL-28 = assay: Growth inhibition of human SK-MEL-28 cells after 96 hrs by sulforhodamine B assay; assay type: functional, cell-based; details: SK-MEL-28, 96 h; in short: as §2
# MDA-MB-231 [15] = assay: Growth inhibition of human MDA-MB-231 cells at 0.1 uM after 96 hrs by sulforhodamine B assay relative to control; assay type: functional; details: MDA-MB-231, 96 h
# MDA-MB-231 [16] = assay: Growth inhibition of human MDA-MB-231 cells at 0.2 uM after 96 hrs by sulforhodamine B assay relative to control; assay type: functional; details: MDA-MB-231, 96 h
Compound,IC50 (A549) [nM],IC50 (CAKI-1) [nM],IC50 (MDA-MB-231 [8]) [nM],IC50 (MKN-45) [nM],IC50 (HCT-116 [10]) [nM],IC50 (PC-3) [nM],IC50 (OVCAR-3) [nM],IC50 (PANC-1) [nM],IC50 (HepG2) [nM],IC50 (HT-29) [nM],IC50 [14] [nM],IC50 (U-251) [nM],IC50 (HeLa) [nM],IC50 (SK-MEL-28) [nM],other results
COc1cccc2c1C(=O)c1c(O)c3c(c(O)c1C2=O)C[C@@](O)(C(=O)CO)C[C@@H]3O[C@H]1C[C@H](N)[C@H](O)[C@H](C)O1 [DOXORUBICIN],–,–,–,–,–,–,–,–,–,–,–,–,–,–,inhibition at 0.005 µM (MDA-MB-231 [1]): 4.2%; inhibition at 0.01 µM (MDA-MB-231 [2]): 59.2%
O=c1[nH]cc(F)c(=O)[nH]1 [FLUOROURACIL],–,–,–,–,–,–,–,–,–,–,–,–,–,–,inhibition at 3 µM (MDA-MB-231 [3]): 3.3%; inhibition at 5 µM (MDA-MB-231 [4]): 41.6%
COc1cc(OC)cc(N2CCN(C(=O)Nc3nc4cc(F)ccc4nc3OC)CC2)c1 [SUPINOXIN],21,11,12,20,20,21,12,21,19,21,13,15,21,20,Activity (MDA-MB-231 [5]): Active; Activity (MDA-MB-231 [6]): Active; Activity (MDA-MB-231 [7]): Active; Ratio IC50 (HCT-116 [9]): 0.72; inhibition at 0.02 µM (MDA-MB-231 [11]): 14%; Activity (MDA-MB-231 [12]): Active; IC50 (HCT-15): 21 nM; Activity (MDA-MB-231 [13]): Active
COc1cc(OC)cc(N2CCN(C(=O)Nc3nc4c(C)cccc4nc3OC)CC2)c1,56,32,60,57,50,57,39,54,63,55,30,54,62,64,–
COc1cc(OC)cc(N2CCN(C(=O)Nc3nc4c(OC)cccc4nc3OC)CC2)c1,64,33,56,52,60,57,44,42,57,74,29,58,63,68,–
COc1cc(OC)cc(N2CCN(C(=O)Nc3nc4cc(C)ccc4nc3OC)CC2)c1,55,29,32,40,47,63,23,70,45,48,39,31,51,47,–
Nc1ccn([C@@H]2O[C@H](CO)[C@@H](O)C2(F)F)c(=O)n1 [GEMCITABINE],–,–,–,–,–,–,–,–,–,–,–,–,–,–,inhibition at 0.1 µM (MDA-MB-231 [15]): 1%; inhibition at 0.2 µM (MDA-MB-231 [16]): 17.7%
CC(=O)O[C@H]1C(=O)[C@@]2(C)[C@H]([C@H](OC(=O)c3ccccc3)[C@]3(O)C[C@H](OC(=O)[C@H](O)[C@@H](NC(=O)c4ccccc4)c4ccccc4)C(C)=C1C3(C)C)[C@]1(OC(C)=O)CO[C@@H]1C[C@@H]2O [PACLITAXEL],–,–,–,–,2,–,–,–,–,–,–,–,–,–,Ratio IC50 (HCT-116 [9]): 70; IC50 (HCT-15): 140 nM
COc1cc(OC)cc(N2CCN(C(=O)Nc3nc4cc(Cl)ccc4nc3OC)CC2)c1,73,53,50,64,68,76,42,98,63,79,65,56,73,110,–
